The nature of series [1]: folding enthalpy; higher = less favourable; fluorescence melt of hairpins on a sequencing array, two-state fit. As to conditions: sodium 0.088 M. Summed up: (§1)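 Cy3 fluorescence of library hairpins on a sequenced MiSeq flow cell, with annealed Cy3 and quencher oligos, was imaged in 50 mM Na-HEPES pH 8.0, 25 mM NaCl in 2.5 °C steps up to 60 °C. Signals were normalised to pre-quench Cy3 and to control variants. Melting temperature and folding enthalpy came from bootstrapped two-state fits, inverse-variance combined over four replicates. Fitted temperatures were raised by 9.35 °C to match UV melts.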

Series [2] in a line: melting temperature; fluorescence melt of hairpins on a sequencing array, two-state fit, raised by 9.35 °C to match UV melts. Particulars: sodium 0.088 M. Summed up: as §1

With GCTCTAGGAAACTAGGGC ((.((((....)))).)), the folding enthalpy in series [1] is -32.7 kcal/mol. In series [2], the Tm was found to be 47.1 °C.

As for GCTCTCCGAAAGGACAGC (((.(((....))).))), the folding enthalpy in series [1] was -25.9 kcal/mol. In addition, in series [2], the Tm was found to be 41.3 °C.

Take GCTCTCGAAAGAGGGAGC ((((((....)))..))): the folding enthalpy in series [1] was -21.8 kcal/mol. For the same sequence, the Tm in series [2] turned out to be 45.5 °C.

As to GCTCTCGAAAGAGTCAGC ((((((....)))..))), the folding enthalpy in series [1] is -14.7 kcal/mol. In addition, the Tm in series [2] turned out to be 32.9 °C.

For GCTCTCGAAAGAGTTAGC ((((((....)))..))), the folding enthalpy in series [1] was -21.8 kcal/mol. In series [2], the Tm was 35.3 °C.

On to GCTCTCGCGAAAGCGAGC (((..(((....)))))), for which the folding enthalpy in series [1] is -4.57 kcal/mol. For the same sequence, in series [2], the Tm was determined as 38.3 °C.

Take GCTCTGCGAAAGCAAGGC ((..(((....)))..)): in series [1], the folding enthalpy was -17.7 kcal/mol. Also, the Tm in series [2] stood at 46.9 °C.

For the sequence GCTCTGCGAAAGCATAGC (((.(((....))).))), the folding enthalpy in series [1] is -41.8 kcal/mol. Besides, the Tm in series [2] came out at 49.8 °C.

As for GCTCTGCGAAAGCGAAGC (((..((....))..))), the folding enthalpy in series [1] is -13.6 kcal/mol. For the same sequence, the Tm in series [2] was found to be 40.8 °C.

Consider GCTCTGCGAAAGCGGGGC ((.(.((....)).).)), for which the folding enthalpy in series [1] is -27.6 kcal/mol. The Tm in series [2] was 63.4 °C.

On to GCTCTGCGAAAGCTCAGC (((..((....))..))), for which the folding enthalpy in series [1] is -14.9 kcal/mol. Also, in series [2], the Tm worked out at 35.5 °C.

Consider GCTCTGCGAAAGCTGTGC ((.(.((....)).).)), for which the folding enthalpy in series [1] is -21 kcal/mol. Also, in series [2], the Tm stood at 43.6 °C.

For GCTCTGCGAAAGCTTAGC (((..((....))..))), the folding enthalpy in series [1] is -18.5 kcal/mol. In addition, in series [2], the Tm was determined as 44.2 °C.

GCTCTGGGAAACCAGGGC ((.((((....)))).)): the folding enthalpy in series [1] is -38 kcal/mol. Moreover, in series [2], the Tm came out at 54.6 °C.

As for GCTCTTGGAAACAAGAGC (((((((....))))))), the folding enthalpy in series [1] is -37.2 kcal/mol. For the same sequence, the Tm in series [2] worked out at 63.2 °C.

For GCTCTTGGAAACAAGGGC ((.((((....)))).)), the folding enthalpy in series [1] is -38.5 kcal/mol. Further, the Tm in series [2] stood at 50.6 °C.

With GCTCTTGGAAACGAGAGC (((((.(....).))))), the folding enthalpy in series [1] is -30.2 kcal/mol. In addition, the Tm in series [2] was 51.2 °C.

As for GCTGAAGGAAACTCCAGC ((((.((....)).)))), the folding enthalpy in series [1] is -27.8 kcal/mol. Besides, the Tm in series [2] was 40.7 °C.

Consider GCTGAAGGAAACTTCAAC (.(((((....))))).), for which the folding enthalpy in series [1] was -18 kcal/mol. In addition, the Tm in series [2] stood at 29.8 °C.

Consider GCTGAAGGAAACTTCAGC (((((((....))))))), for which the folding enthalpy in series [1] is -41.1 kcal/mol. Besides, the Tm in series [2] turned out to be 62.4 °C.

In the case of GCTGACGAAAGTCCGAGC ((((((....)))..))), the folding enthalpy in series [1] is -17.6 kcal/mol. Besides, the Tm in series [2] amounted to 37.6 °C.

For the sequence GCTGACGAAAGTCGAGC ((((((....))).))), in series [1], the folding enthalpy was -37.7 kcal/mol. In addition, the Tm in series [2] was 54.6 °C.

GCTGACGAAAGTCGCAGC ((((((....)))..))): in series [1], the folding enthalpy is -16.7 kcal/mol. Besides, the Tm in series [2] came out at 49.5 °C.

As for GCTGACGAAAGTCTAGC ((((((....))).))), the folding enthalpy in series [1] is -22.1 kcal/mol. For the same sequence, in series [2], the Tm amounted to 51.9 °C.

For the sequence GCTGACGAAAGTCTCAGC ((((((....)))..))), the folding enthalpy in series [1] was -20.9 kcal/mol. In addition, the Tm in series [2] turned out to be 40.9 °C.

Regarding GCTGACGAAAGTCTTAGC ((((((....)))..))), in series [1], the folding enthalpy was -22.6 kcal/mol. For the same sequence, in series [2], the Tm worked out at 39.8 °C.

Turning to GCTGAGAAATCAGC (((((....))))), the folding enthalpy in series [1] is -28.4 kcal/mol. For the same sequence, the Tm in series [2] was determined as 53.2 °C.

Take GCTGAGCGAAAGCACCGC ((.(.((....)).).)): the folding enthalpy in series [1] was -19 kcal/mol. In addition, the Tm in series [2] came out at 37.2 °C.

As for GCTGAGCGAAAGCCGAGC (((..((....))..))), in series [1], the folding enthalpy was -17.2 kcal/mol. For the same sequence, in series [2], the Tm was found to be 48.7 °C.

For GCTGAGCGAAAGCGCTGC ((.(.((....)).).)), in series [1], the folding enthalpy is -16.1 kcal/mol. In addition, in series [2], the Tm was found to be 54.7 °C.

Take GCTGAGCGAAAGCTATGC ((..(((....)))..)): in series [1], the folding enthalpy is -17.4 kcal/mol. For the same sequence, in series [2], the Tm was found to be 48.6 °C.

In the case of GCTGAGCGAAAGCTCTGC ((.((((....)))).)), the folding enthalpy in series [1] is -31.6 kcal/mol. Besides, the Tm in series [2] was determined as 66.4 °C.

As for GCTGAGCGAAAGCTGCGC ((..(((....)))..)), the folding enthalpy in series [1] is -19 kcal/mol. For the same sequence, the Tm in series [2] is 54.7 °C.

Regarding GCTGAGCGAAAGCTTAGC (((.(((....))).))), the folding enthalpy in series [1] was -50.4 kcal/mol. Further, the Tm in series [2] is 57.4 °C.

Regarding GCTGAGGGAAACCCCAGC ((((.((....)).)))), the folding enthalpy in series [1] is -33.3 kcal/mol. The Tm in series [2] turned out to be 51.4 °C.

GCTGAGGGAAACCTCGGC ((.((((....)))).)): in series [1], the folding enthalpy was -39.9 kcal/mol. Further, the Tm in series [2] was 56.8 °C.

(Values after the array DNA melting data of Ke et al. (doi:10.1101/2024.01.08.574731).)
